Hits are enriched below; roughly 2.9% of the tested compounds scored in any of these assays.
A3A deaminase: blocks human APOBEC3A ssDNA deamination. 330,000 tested, 0.41% active. AID 493011. recombinant A3A, FAM/TAMRA ssDNA deamination fluorescence. inhibition, % at 20 µM. P31941;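 active = at least 40% inhibition at 20 µM here, with at most 30% in a related deaminase screen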;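 also: plate controls were A3A with DMSO for no effect and wells lacking A3A enzyme for full effect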
Target sequence (P31941 whole entry, looked up): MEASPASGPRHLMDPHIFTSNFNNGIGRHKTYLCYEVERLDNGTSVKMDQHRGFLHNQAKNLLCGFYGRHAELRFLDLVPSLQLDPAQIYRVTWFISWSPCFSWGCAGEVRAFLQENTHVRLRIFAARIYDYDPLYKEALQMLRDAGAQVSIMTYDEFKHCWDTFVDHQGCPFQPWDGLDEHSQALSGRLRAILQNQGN
HCV NS3 hel inh: blocks Hepatitis C virus NS3 helicase unwinding. NS3 helicase DNA unwinding, Cy5 molecular beacon fluorescence. inhibition, % at 10.9 µM. 290,000 tested, 0.56% active;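 active = inhibition above the mean of all tested compounds plus 3 SD, set per campaign, cut at about 35% in these data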;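 also: 0% = DMSO wells and 100% = thioflavine S control wells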
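Material: hepatitis C virus NS3 helicase domain fragment enzyme; measured by: Cy5 fluorescence, 0 and 60 min reads; control set: DMSO and thioflavine S; incubation: 60 min unwinding reaction at 25 °C after ATP addition; read-out basis: % inhibition from 60/0 min fluorescence ratio, DMSO 0%, thioflavine S 100%; repeats: singlicate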
PRMT1 FP inh: PRMT1 (human) inhibition, primary screen; recombinant PRMT1, activity-based probe fluorescence polarization; inhibition, % at 2.79 µM; 370,000 tested, 1.3% active;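 active = inhibition above about 21% made by adding two undisclosed values, limit read from the data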
Target sequence (Q99873 whole entry, looked up): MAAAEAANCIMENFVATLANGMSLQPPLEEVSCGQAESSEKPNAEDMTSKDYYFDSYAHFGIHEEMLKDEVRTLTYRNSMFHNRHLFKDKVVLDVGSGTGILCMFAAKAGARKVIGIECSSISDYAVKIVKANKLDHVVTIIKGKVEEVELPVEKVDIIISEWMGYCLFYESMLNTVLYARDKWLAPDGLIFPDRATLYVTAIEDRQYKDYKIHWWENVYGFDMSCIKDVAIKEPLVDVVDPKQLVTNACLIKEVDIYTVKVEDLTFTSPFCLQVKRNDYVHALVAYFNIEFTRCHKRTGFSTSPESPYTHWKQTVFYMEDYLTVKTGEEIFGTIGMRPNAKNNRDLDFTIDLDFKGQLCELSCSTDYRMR
core dimer inh: HCV core protein dimerization inhibition. AID 1899. inhibition, % at 5 µM. TR-FRET GST/Flag-core106 dimerization, 1536-well. 300,000 tested, 0.33% active;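 active = inhibition above the mean of all tested compounds plus 3 SD, set per screening campaign, cut at about 45% in these data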
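test system = GST/Flag-tagged HCV core106 proteins | probe or stimulus = Eu donor and XL665 acceptor anti-tag antibodies | times = compound-protein-antibody incubation 4 h at 22.5 °C | signal = TR-FRET, excitation 340 nm, emission 617 and 671 nm | measure = percent inhibition of core106 dimerization signal | controls = wells lacking GST-core106 and wells with excess unlabelled core106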
ABHD5-PLIN5 inh: inhibitors of human ABHD5-perilipin-5 interaction; Split G. princeps luciferase complementation, luminescence, 4 h; AID 602281; inhibition, % at 4 µM; 360,000 tested, 0.78% active; Q00G26+Q8WTS1;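 active = inhibition above the mean inhibition across every tested compound plus 3 SD, cut at about 22% in these data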;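 also: 0% = DMSO only wells and the 100% control is not disclosed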
APOBEC3G inh: APOBEC3G (human) deaminase inhibition; inhibition, % at 20 µM; 330,000 tested, 0.28% active; recombinant A3G, ssDNA deamination FAM/TAMRA fluorescence;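 active = inhibition of at least 40% at 20 µM, with no more than 30% in the related APOBEC3A deaminase screen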;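 also: plate controls were DMSO wells with A3G for no effect and wells lacking A3G enzyme for full effect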
PRMT1 confirm: confirmation of human PRMT1 inhibitors; shares compounds with PRMT1 FP inh; AID 687036; recombinant His-PRMT1, activity-based probe fluorescence polarization; 3,300 tested, 42% active; inhibition, % at 2.79 µM;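 active = mean inhibition across replicates above the hit cutoff derived for the earlier primary screen, cut at about 22% in these data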
Numbers without * were called inactive; . = no result shown.

SMILES | A3A deaminase | HCV NS3 hel inh | PRMT1 FP inh | core dimer inh | ABHD5-PLIN5 inh | APOBEC3G inh | PRMT1 confirm
CSCCOC(=O)C1=C(C)Nc2ccc(C)cc2S1 | -2 | 0 | 34* | -29 | -17 | -2 | 17
CCOC(=O)C1=C(CSc2nc3c(cc2C#N)CN(C)CC3)OC(N)=C(C#N)C1c1ccncc1 (centres undefined) | 0 | -59 | 25* | 5 | -2 | -6 | 10
CCCOc1ccc(C(=O)N2CCC(Oc3cccnc3)CC2)cc1 | . | . | -3 | . | . | . | .
C=CCc1cccc2cc(C(=O)NNC(=O)c3ccncc3)c(=O)oc12 | -2 | 0 | 27* | 6 | 3 | -3 | 26*
CCOC(=O)C1=C(C(=O)OCC)C2N(Cc3ccc(C(F)(F)F)cc3)c3ccccc3[C@@]23C[C@@H](C(=O)OC)N(S(=O)(=O)c2cccs2)C3=N1 (some centres undefined) | . | . | -1 | . | . | . | .
Cc1ccc([N+](=O)[O-])cc1NC(=O)/C=C/C(=O)O | -4 | 0 | 49* | -2 | 1 | -4 | 5
Cc1ccc(CNC(=O)c2coc(=O)c3ccccc23)o1 | -2 | 12 | 32* | 4 | 8 | -3 | 10
COc1ccc(S(=O)(=O)NC2CCN(C#N)CC2)cc1 | . | . | -4 | . | . | . | .
S=C(Nc1ccccc1Cl)OCCN1CCCC12CCC(c1ccccc1)CC2 (centres undefined) | . | . | 57* | . | . | . | 41*
Cn1c(=O)c2c(n(C)c1=O)n(C)c(=O)n2C | . | . | 1 | . | 2 | . | .
CCNc1ccc(Br)cc(C(=O)/C=C/c2ccccc2Cl)c1=O | 20 | 29 | 33* | 42 | 18 | 15 | 18
O=C(NCc1cccnc1)c1cc(C2CCCN(S(=O)(=O)c3cccs3)C2)on1 (centres undefined) | . | . | 7 | . | 3 | . | .
NC(=O)CSc1nc2scc(-c3ccco3)c2c(=O)n1-c1ccccc1 | 3 | 23 | 76* | 19 | 49* | 2 | 9
O=C(NCc1ccccc1)C1=C[C@@H](c2ccc(Br)cc2)C[C@@H](OCCCCO)O1 | -2 | 4 | 0 | 4 | 5 | -4 | .
CC1CCCCC1NC(=O)CN1CCC(NC(=O)C(C)(C)C)CC1 (centres undefined) | . | . | -3 | . | -11 | . | .
Nn1c(SCc2cn3ccccc3n2)nnc1-c1ccncc1 | -4 | -2 | -1 | 1 | 13 | -1 | .
Cc1ccc2nc3c(cc2c1)CN(Cc1ccco1)C(=NCC1CCCO1)S3 (centres undefined) | -2 | 7 | 3 | 10 | 18 | 0 | .
CCOc1c(OC(C)=O)ccc(/C=C2\N=C(SCC)SC2=O)c1[N+](=O)[O-] | -1 | -3 | 27* | -6 | -18 | -2 | 7
O=c1[nH]c2cc3c(cc2cc1CN(Cc1cccs1)Cc1nnnn1Cc1ccco1)OCCO3 | 28 | 7 | 58* | 29 | 11 | 29 | 33*
COc1ccc(OC)c(NC(=O)CSc2nnc(CNc3ccc(F)cc3)o2)c1 | 0 | -8 | 1 | 5 | 5 | -2 | .
CN(C)CCNc1ccc2ncn3c4ccc(O)cc4c(=O)c1c23 | . | . | 67* | . | -30 | . | 88*
CC1(C(=O)Nc2ccc3c(c2)OCCO3)CCN1C(=O)c1ccco1 (centres undefined) | . | . | 0 | . | 0 | . | .
O=C(COc1ccc2c(-c3ccccc3)cc(=O)oc2c1)Nc1ccc(CCO)cc1 | -2 | 6 | 2 | 13 | 6 | -3 | .
O=[N+]([O-])c1ccc(O)c(N=Cc2sc3ccccc3c2O)c1 | . | 1 | 66* | -17 | -5 | . | 45*
O=C(O)/C=C/C(=O)N1N=C(c2ccco2)CC1c1ccco1 (centres undefined) | -1 | 7 | 43* | -3 | 11 | 0 | 8
SMILES | A3A deaminase | HCV NS3 hel inh | PRMT1 FP inh | core dimer inh | ABHD5-PLIN5 inh | APOBEC3G inh | PRMT1 confirm
Cc1ccc(NC(=S)NCC23C=CC(O2)C2C(=O)N(c4ccc(C)cc4)C(=O)C23)cc1 (centres undefined) | -4 | 12 | 91* | 8 | 15 | 9 | 50*
CCOC(=O)CC(=O)CSc1ncnc2c1nnn2-c1ccc(OC)cc1 | 0 | 18 | 62* | -1 | -2 | -1 | 79*
COc1ccc(CNC(=O)CC[C@H]2O[C@@H](n3cnc4c(NC(=O)c5ccccc5)ncnc43)[C@H](O)[C@@H]2O)cc1 | . | . | 6 | . | -4 | . | .
COC(=O)N1C[C@H](OCc2ccccc2)[C@H]2C[C@@H]1c1ccccc1O2 | . | . | 6 | . | . | . | .
c1cncc(CNc2ccc3c(c2)OCO3)c1 | -2 | -3 | 75* | -5 | 9 | 7 | 9
COc1cc(OC)cc(C(=O)N[C@H](C(=O)NC2CCCc3ccccc32)C(C)C)c1 (some centres undefined) | -2 | . | -3 | . | 8 | -2 | .
CCCc1nc2sc3ccccc3c(=O)c2c(=O)n1Cc1ccccc1 | . | . | -5 | . | -10 | . | .
CCCCCCOc1ccc(N2C(=O)CC(NCCc3ccc(S(N)(=O)=O)cc3)C2=O)cc1 (centres undefined) | -4 | 3 | 42* | 0 | 3 | -3 | 8
O=C(NC(=S)Nc1cccc(S(=O)(=O)NC2=NCCC2)c1)c1cc(-c2ccco2)nc2ccccc12 | 12 | 29 | 32* | 32 | 12 | 16 | 13
Cc1ccc(/C=C/C(=O)Nc2nccs2)o1 | 0 | 16 | 29* | -14 | 4 | -2 | 5
C=CCN1CCc2nc(N)sc2CC1 | . | 7 | 61* | . | -10 | . | 11
CCNC(=O)C(=O)Nc1cc2c3c(c1)CCN3C(=O)CC2 | -5 | 19 | 4 | -14 | -3 | -8 | .
Cc1c(-c2n[nH]c(=S)n2-c2ccc(C(F)(F)F)cc2)nnn1-c1ccccc1 | -4 | 18 | 30* | 1 | -5 | -7 | 6
CCn1c(N)c(C(N)=O)sc1=S | -2 | 0 | 27* | -25 | -11 | 18 | 12
CC1(C(=O)NS(=O)(=O)c2cccc(F)c2)CCN1C(=O)c1ccccc1 (centres undefined) | . | . | 1 | . | 0 | . | .
CC(=O)CC[C@H]1CC[C@]2(CCCN(C(=O)C3CCCCC3)C2)O1 | . | . | 2 | . | . | . | .
NC(=O)c1ccccc1NC(=O)CSC1=NCCS1 | -3 | 5 | 27* | -4 | -20 | -5 | 53*
CCCC(C(=O)Nc1ccc(C)c(S(=O)(=O)N2CCOCC2)c1)c1ccccc1 (centres undefined) | -2 | . | -10 | 1 | 4 | -6 | .
Cc1ccc(C)c(NC(=O)CSc2nc(C)cc(=O)[nH]2)c1 | . | . | -5 | . | . | . | .
Nn1c(SCc2cn3cc(Cl)ccc3n2)nnc1-c1ccncc1 | -3 | 8 | 25* | -2 | -8 | -5 | 40*
